Experimental data pooled from the literature.
Protocols differ between the studies behind these lines.
DCLK3: Serine/threonine-protein kinase DCLK3 (DCLK3, Homo sapiens, UniProt Q9C098)
mraY: mraY (Staphylococcus aureus, UniProt Q2FZ93)
TSSK1B: Testis-specific serine/threonine-protein kinase 1 (TSSK1B, Homo sapiens, UniProt Q9BXA7)

C[C@]1(O)CCCN(c2nc(Nc3ccc(S(=O)(=O)N[C@H]4CC[C@H](CN5CCN(c6ccc(C7CCC(=O)NC7=O)cc6F)CC5)CC4)cc3Cl)ncc2C(F)(F)F)C1 (stereo partly shown)  remaining binding (DCLK3; binding, competition with immobilised ligand; 1 µM): 52%
CCCCCCC#Cc1cncc(-c2nnc(SCc3ccc(Cl)cc3)n2CCCN)c1  inhibition (mraY; cell-free assay, inhibitor; 250 µM): 34%
N#Cc1ccc(NC(=O)Nc2ccccc2)cc1  remaining binding (TSSK1B; cell-free assay, competition with immobilised ligand; 25 µM): 83%
NC/C(=C\F)COc1cccc(Cn2c(=S)[nH]c(=O)c3[nH]cnc32)c1  inhibition (B1 bradykinin receptor (BDKRB1, Homo sapiens, UniProt P46663); ligand displacement, radioligand; 10 µM): < 50%
C1=C/COCc2cc(ccc2OCCN2CCCC2)Nc2nccc(n2)-c2cccc(c2)COC/1  remaining binding (Receptor-type tyrosine-protein kinase FLT3 (FLT3, Homo sapiens, UniProt P36888, R834Q); binding; 0.1 µM): 17%
C[C@]1(O)CCCN(c2nc(Nc3ccc(S(=O)(=O)N[C@H]4CC[C@H](CN5CCN(c6ccc(C7CCC(=O)NC7=O)cc6F)CC5)CC4)cc3F)ncc2C(F)(F)F)C1 (stereo partly shown)  remaining binding (DCLK3; binding, competition with immobilised ligand; 1 µM): 43%
Cc1cc(-c2ccnc3[nH]cc(F)c23)cc(F)c1[C@@]1(O)[C@H](C)CN(C(=O)CN)C[C@@H]1C  remaining activity (Rho-associated protein kinase 1 (ROCK1, Homo sapiens, UniProt Q13464); enzyme activity, inhibitor; 0.1 µM): 13.5%
CCCCC(=O)Nc1ccc(-c2ccc3ncn(CCC)c(=O)c3c2)cn1  remaining binding (Atypical kinase COQ8B, mitochondrial (COQ8B, Homo sapiens, UniProt Q96D53); binding, competition with immobilised ligand; 0.5 µM): 99%
CCCC[C@H](NC(=O)[C@H](Cc1c[nH]c2ccccc12)N(C)C(=O)C1(O)C[C@H](O)[C@@H](NC(C)=O)[C@H]([C@H](O)[C@H](O)CO)O1)C(=O)N[C@@H](CC(=O)O)C(=O)N[C@@H](Cc1cccc(Br)c1)C(N)=O (stereo partly shown)  Emax (Gastrin/cholecystokinin type B receptor (CCKBR, Homo sapiens, UniProt P32239); β-arrestin recruitment, agonist; HTLA): 102%
C[C@H](NC(=O)C(=O)Nc1ccccc1C(C)(C)C)C(=O)N[C@@H](CC(=O)O)C(=O)COc1c(F)c(F)cc(F)c1F  kinact/KI (Caspase-4 (CASP4, Homo sapiens, UniProt P49662); enzyme activity, inhibitor): 19200 M⁻¹ s⁻¹
CCCCCCC#Cc1cncc(-c2nnc(SC[C@H]3O[C@@H](n4ccc(=O)[nH]c4=O)[C@H](O)[C@@H]3O)n2CCO)c1  inhibition (mraY; cell-free assay, inhibitor; 250 µM): 22%
CCN1/C(=C/C(C)=O)Sc2ccc(F)cc21  inhibition (B2 bradykinin receptor (BDKRB2, Homo sapiens, UniProt P30411); ligand displacement, radioligand; 10 µM): 0%
CNS(=O)(=O)c1ccc(Nc2ncc(C(F)(F)F)c(N3CCC[C@](C)(O)C3)n2)c(C)c1  remaining binding (DCLK3; binding, competition with immobilised ligand; 1 µM): 41%
COc1ccc2oc(-c3ccc4nc(N)oc4c3)c/c(=N\c3ccccc3NC(=O)CCN)c2c1  remaining binding (TSSK1B; binding; 1 µM): 100%
Cc1cc(S(=O)(=O)N[C@H]2CC[C@H](CN3CCN(c4ccc(C5CCC(=O)NC5=O)cc4F)CC3)CC2)ccc1Nc1ncc(C(F)(F)F)c(N2CCC[C@](C)(O)C2)n1 (stereo partly shown)  remaining binding (DCLK3; binding, competition with immobilised ligand; 1 µM): 28%
CCCCCCC#Cc1cncc(-c2nnc(SCc3ccc([N+](=O)[O-])o3)n2CCO)c1  inhibition (mraY; cell-free assay, inhibitor; 250 µM): 61%
